Measured values taken from BindingDB's records for doi:10.1021/jm030110r (Pharmaceutical Research Institute, 2003).

Biological target: Proto-oncogene tyrosine-protein kinase Src (Rattus norvegicus, UniProt Q9WUD9)
Experiment: Inhibition of v-Src tyrosine kinase autophosphorylation in SR3Y1 cells after 15 hr
Summary of the method: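 SR-3Y1 cells exposed to drug 15 h, lysed on ice 20 min in Tris pH 7.5 RIPA-type buffer with protease inhibitors and 1 mM vanadate. Equal-protein lysates run on SDS-PAGE, blotted with anti-phosphotyrosine antibody, HRP secondary, ECL detection. IC50 = concentration halving tyrosine phosphorylation.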

Sequence of Proto-oncogene tyrosine-protein kinase Src (Q9WUD9 2-536 limits assumed): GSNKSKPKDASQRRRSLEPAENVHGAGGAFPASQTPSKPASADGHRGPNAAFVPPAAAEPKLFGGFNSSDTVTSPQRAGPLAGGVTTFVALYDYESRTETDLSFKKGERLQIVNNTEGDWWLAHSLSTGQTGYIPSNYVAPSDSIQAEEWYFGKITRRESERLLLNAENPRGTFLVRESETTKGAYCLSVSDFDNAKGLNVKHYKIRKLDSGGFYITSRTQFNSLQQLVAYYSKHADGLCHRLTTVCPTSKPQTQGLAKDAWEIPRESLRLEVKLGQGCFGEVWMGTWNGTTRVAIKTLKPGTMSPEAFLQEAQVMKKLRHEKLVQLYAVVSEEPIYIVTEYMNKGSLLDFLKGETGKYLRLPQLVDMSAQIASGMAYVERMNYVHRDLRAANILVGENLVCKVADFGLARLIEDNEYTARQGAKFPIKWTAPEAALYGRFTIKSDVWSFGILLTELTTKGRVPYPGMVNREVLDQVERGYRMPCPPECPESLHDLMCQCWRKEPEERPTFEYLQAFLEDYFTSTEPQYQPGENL

Q: `C[C@@H]1C[C@H]2O[C@@H]2\C=C/C=C/C(=N\OCC(=O)N2CCN(C)CC2)Cc2c(Cl)c(O)cc(O)c2C(=O)O1` [16-Chloro-17,19-dihydroxy-4-methyl-3,7-dioxa-tricyclo[13.4.0.0*6,8*]nonadeca-1(19),9,11,15,17-pentaene-2,13-dione 13-{O-[2-(4-methyl-piperazin-1-yl)-2-oxo-ethyl]-oxime}] was tested. Which IC50 did it give?
A: 13 nM
